According to ChEMBL document CHEMBL1921722, “In vitro and in vivo evaluation of select kahalalide F analogs with antitumor and antifungal activities” (Bioorg Med Chem, 2011):

What was measured:
Format in all cases: functional
[1] = system: T47D; assay: Cytotoxicity against human T47D cells assessed as cell growth at 8 nM by sulforhodamine B assay relative to control; conditions: read-out: Activity
[2] = system: OVCAR-8; assay: Cytotoxicity against human OVCAR8 cells assessed as cell growth at 80 uM by sulforhodamine B assay relative to control; conditions: read-out: Activity
[3] = system: DU-145; assay: Cytotoxicity against human DU145 cells assessed as cell growth at 800 nM by sulforhodamine B assay relative to control; conditions: read-out: Activity
[4] = system: SF-539; assay: Cytotoxicity against human SF539 cells by sulforhodamine B assay; conditions: for TGI: read-out: pTGI (converted)
In short: (§1)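 NCI Developmental Therapeutics Program 60-cell-line human tumor panel screen, run at NCI. A single-concentration pre-screen was followed by a five-concentration dose-response in 10-fold steps. GI50 is the concentration that reduces growth of treated cells to half that of untreated control cells. TGI is the concentration that completely halts growth.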

[5] = system: SN12C; assay: Cytotoxicity against human SN12C cells assessed as cell growth at 80 nM by sulforhodamine B assay relative to control; conditions: read-out: Activity
[6] = system: A549; assay: Cytotoxicity against human A549 cells assessed as cell growth at 8 uM by sulforhodamine B assay relative to control; conditions: read-out: Activity
In short: (§2)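 Run at NCI in the DTP 60-cell-line human tumor panel by standard procedure. Compounds were first screened at a single concentration, then tested at five tenfold-spaced concentrations. GI50 is the concentration reducing treated-cell growth to half that of untreated controls; TGI is the concentration completely halting growth.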

[7] = system: A498; assay: Cytotoxicity against human A498 cells assessed as cell growth at 800 nM by sulforhodamine B assay relative to control; conditions: read-out: Activity; in short: as §2
[8] = system: 786-0; assay: Cytotoxicity against human 786-0 cells assessed as cell growth at 8 nM by sulforhodamine B assay relative to control; conditions: read-out: Activity; in short: as §2
[9] = system: MCF7; assay: Cytotoxicity against human MCF7 cells assessed as cell growth at 8 uM by sulforhodamine B assay relative to control; conditions: read-out: Activity
[10] = system: 786-0; assay: Cytotoxicity against human 786-0 cells assessed as cell growth at 8 uM by sulforhodamine B assay relative to control; conditions: read-out: Activity; in short: as §2
[11] = system: Malme-3M; assay: Cytotoxicity against human MALME-3M cells assessed as cell growth at 800 nM by sulforhodamine B assay relative to control; conditions: read-out: Activity
[12] = system: HOP-62; assay: Cytotoxicity against human HOP62 cells assessed as cell growth at 800 nM by sulforhodamine B assay relative to control; conditions: read-out: Activity
[13] = system: MDA-MB-435; assay: Cytotoxicity against human MDA-MB-435 cells assessed as cell growth at 8 nM by sulforhodamine B assay relative to control; conditions: read-out: Activity
[14] = system: UACC-257; assay: Cytotoxicity against human UACC257 cells by sulforhodamine B assay; in short: as §1
[15] = system: HT-29; assay: Cytotoxicity against human HT-29 cells by sulforhodamine B assay
In short: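 Run by the NCI Developmental Therapeutics Program on its 60-line human tumour cell panel using the standard procedure. Compounds went through a single-concentration prescreen first, and those active by NCI criteria went on to a five-concentration growth-inhibition test. GI50 is the concentration that cuts growth of treated cells to half that of untreated control cells.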

[16] = system: SK-MEL-28; assay: Cytotoxicity against human SK-MEL-28 cells assessed as cell growth at 80 uM by sulforhodamine B assay relative to control; conditions: read-out: Activity
[17] = system: SF-539; assay: Cytotoxicity against human SF539 cells assessed as cell growth at 800 nM by sulforhodamine B assay relative to control; conditions: read-out: Activity
[18] = system: UO-31; assay: Cytotoxicity against human UO31 cells assessed as cell growth at 8 uM by sulforhodamine B assay relative to control; conditions: read-out: Activity
[19] = system: HL-60(TB); assay: Cytotoxicity against human HL-60(TB) cells assessed as cell growth at 8 uM by sulforhodamine B assay relative to control; conditions: read-out: Activity
[20] = system: SW-620; assay: Cytotoxicity against human SW620 cells by sulforhodamine B assay; conditions: for TGI: read-out: pTGI (converted); in short: as §1
[21] = system: SK-OV-3; assay: Cytotoxicity against human SKOV3 cells by sulforhodamine B assay; in short: as §1
[22] = system: OVCAR-8; assay: Cytotoxicity against human OVCAR8 cells assessed as cell growth at 800 nM by sulforhodamine B assay relative to control; conditions: read-out: Activity
[23] = system: NCI/ADR-RES; assay: Cytotoxicity against human NCI/ADR-RES cells assessed as cell growth at 8 uM by sulforhodamine B assay relative to control; conditions: read-out: Activity
[24] = system: UO-31; assay: Cytotoxicity against human UO31 cells by sulforhodamine B assay; conditions: for TGI: read-out: pTGI (converted); in short: as §1
[25] = system: RXF 393; assay: Cytotoxicity against human RXF393 cells assessed as cell growth at 8 nM by sulforhodamine B assay relative to control; conditions: read-out: Activity
[26] = system: U-251; assay: Cytotoxicity against human U251 cells assessed as cell growth at 8 uM by sulforhodamine B assay relative to control; conditions: read-out: Activity
[27] = system: RPMI-8226; assay: Cytotoxicity against human RPMI8226 cells assessed as cell growth at 800 nM by sulforhodamine B assay relative to control; conditions: read-out: Activity
[28] = system: MDA-MB-231; assay: Cytotoxicity against human MDA-MB-231 cells assessed as cell growth at 80 uM by sulforhodamine B assay relative to control; conditions: read-out: Activity
[29] = system: M14; assay: Cytotoxicity against human M14 cells by sulforhodamine B assay; conditions: for TGI: read-out: pTGI (converted); in short: as §1
[30] = system: LOX IMVI; assay: Cytotoxicity against human LOXIMVI cells assessed as cell growth at 80 uM by sulforhodamine B assay relative to control; conditions: read-out: Activity
[31] = system: M14; assay: Cytotoxicity against human M14 cells assessed as cell growth at 8 uM by sulforhodamine B assay relative to control; conditions: read-out: Activity
[32] = system: SF-268; assay: Cytotoxicity against human SF268 cells by sulforhodamine B assay
[33] = system: K562; assay: Cytotoxicity against human K562 cells assessed as cell growth at 80 uM by sulforhodamine B assay relative to control; conditions: read-out: Activity
[34] = system: SF-539; assay: Cytotoxicity against human SF539 cells assessed as cell growth at 8 nM by sulforhodamine B assay relative to control; conditions: read-out: Activity
[35] = system: BT-549; assay: Cytotoxicity against human BT549 cells assessed as cell growth at 80 nM by sulforhodamine B assay relative to control; conditions: read-out: Activity; in short: as §2
[36] = system: OVCAR-3; assay: Cytotoxicity against human OVCAR3 cells assessed as cell growth at 8 uM by sulforhodamine B assay relative to control; conditions: read-out: Activity
[37] = system: NCI-H522; assay: Cytotoxicity against human NCI-H522 cells assessed as cell growth at 80 nM by sulforhodamine B assay relative to control; conditions: read-out: Activity
[38] = system: OVCAR-3; assay: Cytotoxicity against human OVCAR3 cells assessed as cell growth at 800 nM by sulforhodamine B assay relative to control; conditions: read-out: Activity
[39] = system: Hs-578T; assay: Cytotoxicity against human Hs578T cells assessed as cell growth at 8 uM by sulforhodamine B assay relative to control; conditions: read-out: Activity
[40] = system: SNB-19; assay: Cytotoxicity against human SNB19 cells assessed as cell growth at 800 nM by sulforhodamine B assay relative to control; conditions: read-out: Activity

C/C=C1\NC(=O)[C@H](Cc2ccccc2)NC(=O)[C@@H](C(C)C)NC(=O)[C@@H]([C@@H](C)CC)NC(=O)[C@H](NC(=O)[C@H](NC(=O)[C@H](CCCNCc2ccc(N3CCOCC3)cc2)NC(=O)[C@H]2CCCN2C(=O)[C@H](NC(=O)[C@@H](NC(=O)[C@@H](NC(=O)[C@H](NC(=O)CCCC(C)C)C(C)C)[C@@H](C)O)C(C)C)C(C)C)[C@@H](C)CC)[C@@H](C)OC(=O)[C@H](C(C)C)NC1=O
growth at 0.008 µM [1]: 101% | growth at 80 µM [2]: 28% | growth at 0.8 µM [3]: -77% | GI50 [4]: 1290 nM | LC50 [4]: 4570 nM | TGI [4]: 2450 nM | growth at 0.08 µM [5]: 91% | growth at 8 µM [6]: -65% | growth at 0.8 µM [7]: 100% | growth at 0.008 µM [8]: 103% | growth at 8 µM [9]: -53% | growth at 8 µM [10]: -88% | growth at 0.8 µM [11]: 117% | growth at 0.8 µM [12]: 95% | growth at 0.008 µM [13]: 103% | GI50 ([14]; read-out: GI50): 1340 nM | TGI ([14]; read-out: TGI): 2650 nM | GI50 ([14]; read-out: pGI50 (converted)): 1350 nM | TGI ([14]; read-out: pTGI (converted)): 2630 nM | GI50 ([15]; read-out: GI50): 224 nM | GI50 ([15]; read-out: pGI50 (converted)): 224 nM | growth at 80 µM [16]: -13% | growth at 0.8 µM [17]: 93% | growth at 8 µM [18]: -76% | growth at 8 µM [19]: -17% | GI50 [20]: 1050 nM | TGI [20]: 2040 nM | GI50 ([21]; read-out: GI50): 178 nM | TGI ([21]; read-out: TGI): 415 nM | GI50 ([21]; read-out: pGI50 (converted)): 178 nM | TGI ([21]; read-out: pTGI (converted)): 417 nM | growth at 0.8 µM [22]: 96% | growth at 8 µM [23]: -43% | GI50 [24]: 1380 nM | TGI [24]: 2690 nM | growth at 0.008 µM [25]: 111% | growth at 8 µM [26]: -98% | growth at 0.8 µM [27]: 76% | growth at 80 µM [28]: -43% | GI50 [29]: 1410 nM | LC50 [29]: 4680 nM | TGI [29]: 2570 nM | growth at 80 µM [30]: -59% | growth at 8 µM [31]: -89% | GI50 [32]: 1450 nM | growth at 80 µM [33]: -39% | growth at 0.008 µM [34]: 101% | growth at 0.08 µM [35]: 95% | growth at 8 µM [36]: -72% | growth at 0.08 µM [37]: 99% | growth at 0.8 µM [38]: 46% | growth at 8 µM [39]: -46% | growth at 0.8 µM [40]: 90%

C/C=C1\NC(=O)[C@H](Cc2ccccc2)NC(=O)[C@@H](C(C)C)NC(=O)[C@@H]([C@@H](C)CC)NC(=O)[C@H](NC(=O)[C@H](NC(=O)[C@H](CCCNCc2ccc(F)c(C)c2)NC(=O)[C@H]2CCCN2C(=O)[C@H](NC(=O)[C@@H](NC(=O)[C@@H](NC(=O)[C@H](NC(=O)CCCC(C)C)C(C)C)[C@@H](C)O)C(C)C)C(C)C)[C@@H](C)CC)[C@@H](C)OC(=O)[C@H](C(C)C)NC1=O
growth at 0.008 µM [1]: 104% | growth at 80 µM [2]: 48% | growth at 0.8 µM [3]: -85% | GI50 [4]: 1290 nM | LC50 [4]: 4370 nM | TGI [4]: 2400 nM | growth at 0.08 µM [5]: 94% | growth at 8 µM [6]: -64% | growth at 0.8 µM [7]: 96% | growth at 0.008 µM [8]: 103% | growth at 8 µM [9]: -53% | growth at 8 µM [10]: -99% | growth at 0.8 µM [11]: 102% | growth at 0.8 µM [12]: 87% | growth at 0.008 µM [13]: 109% | LC50 [14]: 5130 nM | GI50 ([14]; read-out: GI50): 1280 nM | TGI ([14]; read-out: TGI): 2550 nM | GI50 ([14]; read-out: pGI50 (converted)): 1290 nM | TGI ([14]; read-out: pTGI (converted)): 2570 nM | GI50 ([15]; read-out: GI50): 164 nM | GI50 ([15]; read-out: pGI50 (converted)): 162 nM | growth at 80 µM [16]: 1% | growth at 0.8 µM [17]: 93% | growth at 8 µM [18]: -78% | growth at 8 µM [19]: -65% | GI50 [20]: 513 nM | LC50 [20]: 3310 nM | TGI [20]: 1450 nM | LC50 [21]: 891 nM | GI50 ([21]; read-out: GI50): 173 nM | TGI ([21]; read-out: TGI): 370 nM | GI50 ([21]; read-out: pGI50 (converted)): 174 nM | TGI ([21]; read-out: pTGI (converted)): 372 nM | growth at 0.8 µM [22]: 92% | growth at 8 µM [23]: -76% | GI50 [24]: 1320 nM | TGI [24]: 2630 nM | growth at 0.008 µM [25]: 103% | growth at 8 µM [26]: -96% | growth at 0.8 µM [27]: 59% | growth at 80 µM [28]: -89% | GI50 [29]: 1350 nM | TGI [29]: 2400 nM | growth at 80 µM [30]: -92% | growth at 8 µM [31]: -99% | GI50 [32]: 955 nM | growth at 80 µM [33]: -14% | growth at 0.008 µM [34]: 105% | growth at 0.08 µM [35]: 76% | growth at 8 µM [36]: -94% | growth at 0.08 µM [37]: 101% | growth at 0.8 µM [38]: 39% | growth at 8 µM [39]: -48% | growth at 0.8 µM [40]: 90%
